Test results reported in ChEMBL document CHEMBL4689842, “EUbOPEN Chemogenomics Library wave 1” (2021).
Values joined by “and” are separate entries in the source; they are usually repeats but may differ in a detail not shown here. Identical values can stand only once.

Test system: U2OS
Assay: Multiplex assay against U2OS
Assay type: toxicity, cell-based
Settings: human
Method in brief: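 Per cents of healthy-nucleus cells form the tubulin, mitochondrial-mass and membrane-permeability phenotype values. Live cells were stained at seeding with Hoechst33342, BioTracker Green Microtubule Cytoskeleton Dye, MitoTracker Red and Annexin V Alexa Fluor 680. After compound addition they were imaged on a CQ1 microscope at 37°C and 5% CO2, and CellPathfinder machine-learning gating split them into Hoechst high-intensity objects or normal cells, normal cells into healthy, pyknosed or fragmented nuclei, and pyknosed cells into mitotic or apoptotic.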

[1] = 12 h, 1 µM, compound concentration 1 uM, replicate 1
[2] = 12 h, 1 µM, compound concentration 1 uM, replicate 2
[3] = 12 h, 10 µM, compound concentration 10 uM, replicate 1
[4] = 12 h, 10 µM, compound concentration 10 uM, replicate 2
[5] = 24 h, 1 µM, compound concentration 1 uM, replicate 1
[6] = 24 h, 1 µM, compound concentration 1 uM, replicate 2
[7] = 24 h, 10 µM, compound concentration 10 uM, replicate 1
[8] = 24 h, 10 µM, compound concentration 10 uM, replicate 2
[9] = 48 h, 1 µM, compound concentration 1 uM, replicate 1
[10] = 48 h, 1 µM, compound concentration 1 uM, replicate 2
[11] = 48 h, 10 µM, compound concentration 10 uM, replicate 1
[12] = 48 h, 10 µM, compound concentration 10 uM, replicate 2

SMILES: COc1ccccc1CN[C@H]1C2CCN(CC2)[C@H]1C(c1ccccc1)c1ccccc1 [CP-96345]
- Population Apoptotic (%) [1]: 22%
- Population Fragmented Nuclei (%) [1]: 14%
- Population Healthy Nuclei (%) [1]: 71%
- Population Hoechst High Intensity Objects (%) [1]: 11%
- Population Membrane Permeable-Phenotype (%) [1]: 8%
- Population Mitochondria Different-Phenotype (%) [1]: 20%
- Population Mitotic Cells (%) [1]: 77%
- Population Normal (%) [1]: 88%
- Population Pyknosed Nuclei (%) [1]: 14%
- Population Tubulin-Different-Phenotype (%) [1]: 16%
- Total Cell Count [1]: 136
- Population Apoptotic (%) [2]: 66%
- Population Fragmented Nuclei (%) [2]: 4%
- Population Healthy Nuclei (%) [2]: 92%
- Population Hoechst High Intensity Objects (%) [2]: 0%
- Population Membrane Permeable-Phenotype (%) [2]: 4%
- Population Mitochondria Different-Phenotype (%) [2]: 7%
- Population Mitotic Cells (%) [2]: 33%
- Population Normal (%) [2]: 100%
- Population Pyknosed Nuclei (%) [2]: 3%
- Population Tubulin-Different-Phenotype (%) [2]: 8%
- Total Cell Count [2]: 90
- Population Apoptotic (%) [3]: 51%
- Population Fragmented Nuclei (%) [3]: 10%
- Population Healthy Nuclei (%) [3]: 65%
- Population Hoechst High Intensity Objects (%) [3]: 6%
- Population Membrane Permeable-Phenotype (%) [3]: 7%
- Population Mitochondria Different-Phenotype (%) [3]: 87%
- Population Mitotic Cells (%) [3]: 48%
- Population Normal (%) [3]: 93%
- Population Pyknosed Nuclei (%) [3]: 24%
- Population Tubulin-Different-Phenotype (%) [3]: 84%
- Total Cell Count [3]: 127
- Population Apoptotic (%) [4]: 50%
- Population Fragmented Nuclei (%) [4]: 2%
- Population Healthy Nuclei (%) [4]: 86%
- Population Hoechst High Intensity Objects (%) [4]: 3%
- Population Membrane Permeable-Phenotype (%) [4]: 1%
- Population Mitochondria Different-Phenotype (%) [4]: 45%
- Population Mitotic Cells (%) [4]: 50%
- Population Normal (%) [4]: 96%
- Population Pyknosed Nuclei (%) [4]: 10%
- Population Tubulin-Different-Phenotype (%) [4]: 26%
- Total Cell Count [4]: 77
- Population Apoptotic (%) [5]: 45%
- Population Fragmented Nuclei (%) [5]: 12%
- Population Healthy Nuclei (%) [5]: 79%
- Population Hoechst High Intensity Objects (%) [5]: 7%
- Population Membrane Permeable-Phenotype (%) [5]: 6%
- Population Mitochondria Different-Phenotype (%) [5]: 13%
- Population Mitotic Cells (%) [5]: 54%
- Population Normal (%) [5]: 92%
- Population Pyknosed Nuclei (%) [5]: 7%
- Population Tubulin-Different-Phenotype (%) [5]: 7%
- Total Cell Count [5]: 154
- Population Apoptotic (%) [6]: 54%
- Population Fragmented Nuclei (%) [6]: 4%
- Population Healthy Nuclei (%) [6]: 85%
- Population Hoechst High Intensity Objects (%) [6]: 2%
- Population Membrane Permeable-Phenotype (%) [6]: 1%
- Population Mitochondria Different-Phenotype (%) [6]: 4%
- Population Mitotic Cells (%) [6]: 45%
- Population Normal (%) [6]: 97%
- Population Pyknosed Nuclei (%) [6]: 9%
- Population Tubulin-Different-Phenotype (%) [6]: 17%
- Total Cell Count [6]: 114
- Population Apoptotic (%) [7]: 75%
- Population Fragmented Nuclei (%) [7]: 18%
- Population Healthy Nuclei (%) [7]: 59%
- Population Hoechst High Intensity Objects (%) [7]: 8%
- Population Membrane Permeable-Phenotype (%) [7]: 6%
- Population Mitochondria Different-Phenotype (%) [7]: 90%
- Population Mitotic Cells (%) [7]: 25%
- Population Normal (%) [7]: 91%
- Population Pyknosed Nuclei (%) [7]: 22%
- Population Tubulin-Different-Phenotype (%) [7]: 69%
- Total Cell Count [7]: 157
- Population Apoptotic (%) [8]: 40%
- Population Fragmented Nuclei (%) [8]: 2%
- Population Healthy Nuclei (%) [8]: 81%
- Population Hoechst High Intensity Objects (%) [8]: 1%
- Population Membrane Permeable-Phenotype (%) [8]: 2%
- Population Mitochondria Different-Phenotype (%) [8]: 31%
- Population Mitotic Cells (%) [8]: 60%
- Population Normal (%) [8]: 98%
- Population Pyknosed Nuclei (%) [8]: 16%
- Population Tubulin-Different-Phenotype (%) [8]: 14%
- Total Cell Count [8]: 92
- Population Apoptotic (%) [9]: 80%
- Population Fragmented Nuclei (%) [9]: 7%
- Population Healthy Nuclei (%) [9]: 85%
- Population Hoechst High Intensity Objects (%) [9]: 3%
- Population Membrane Permeable-Phenotype (%) [9]: 2%
- Population Mitochondria Different-Phenotype (%) [9]: 9%
- Population Mitotic Cells (%) [9]: 20%
- Population Normal (%) [9]: 96%
- Population Pyknosed Nuclei (%) [9]: 6%
- Population Tubulin-Different-Phenotype (%) [9]: 5%
- Total Cell Count [9]: 227
- Population Apoptotic (%) [10]: 62%
- Population Fragmented Nuclei (%) [10]: 5%
- Population Healthy Nuclei (%) [10]: 89%
- Population Hoechst High Intensity Objects (%) [10]: 0%
- Population Membrane Permeable-Phenotype (%) [10]: 4%
- Population Mitochondria Different-Phenotype (%) [10]: 12%
- Population Mitotic Cells (%) [10]: 37%
- Population Normal (%) [10]: 99%
- Population Pyknosed Nuclei (%) [10]: 4%
- Population Tubulin-Different-Phenotype (%) [10]: 21%
- Total Cell Count [10]: 164
- Population Apoptotic (%) [11]: 74%
- Population Fragmented Nuclei (%) [11]: 17%
- Population Healthy Nuclei (%) [11]: 58%
- Population Hoechst High Intensity Objects (%) [11]: 4%
- Population Membrane Permeable-Phenotype (%) [11]: 11%
- Population Mitochondria Different-Phenotype (%) [11]: 78%
- Population Mitotic Cells (%) [11]: 25%
- Population Normal (%) [11]: 95%
- Population Pyknosed Nuclei (%) [11]: 23%
- Population Tubulin-Different-Phenotype (%) [11]: 55%
- Total Cell Count [11]: 194
- Population Apoptotic (%) [12]: 33%
- Population Fragmented Nuclei (%) [12]: 9%
- Population Healthy Nuclei (%) [12]: 80%
- Population Hoechst High Intensity Objects (%) [12]: 1%
- Population Membrane Permeable-Phenotype (%) [12]: 6%
- Population Mitochondria Different-Phenotype (%) [12]: 14%
- Population Mitotic Cells (%) [12]: 66%
- Population Normal (%) [12]: 98%
- Population Pyknosed Nuclei (%) [12]: 10%
- Population Tubulin-Different-Phenotype (%) [12]: 13%
- Total Cell Count [12]: 146

SMILES: CNC(=O)c1ccc(Nc2ncc(C(F)(F)F)c(NCc3nccnc3N(C)S(C)(=O)=O)n2)cc1 [DEFACTINIB]
- Population Apoptotic (%) [1]: 22% and 66%
- Population Healthy Nuclei (%) [1]: 90% and 65%
- Population Hoechst High Intensity Objects (%) [1]: 4% and 6%
- Population Membrane Permeable-Phenotype (%) [1]: 13% and 37%
- Population Mitochondria Different-Phenotype (%) [1]: 27% and 15%
- Population Mitotic Cells (%) [1]: 77% and 33%
- Population Normal (%) [1]: 95% and 93%
- Population Pyknosed Nuclei (%) [1]: 4% and 12%
- Population Tubulin-Different-Phenotype (%) [1]: 21% and 36%
- Total Cell Count [1]: 194 and 96
- Population Apoptotic (%) [2]: 25% and 42%
- Population Fragmented Nuclei (%) [2]: 6% and 9%
- Population Healthy Nuclei (%) [2]: 89% and 77%
- Population Hoechst High Intensity Objects (%) [2]: 13% and 9%
- Population Mitochondria Different-Phenotype (%) [2]: 28% and 16%
- Population Mitotic Cells (%) [2]: 75% and 57%
- Population Normal (%) [2]: 86% and 90%
- Population Pyknosed Nuclei (%) [2]: 13%
- Population Tubulin-Different-Phenotype (%) [2]: 24%
- Total Cell Count [2]: 107 and 86
- Population Apoptotic (%) [3]: 64% and 37%
- Population Fragmented Nuclei (%) [3]: 14% and 7%
- Population Healthy Nuclei (%) [3]: 65% and 83%
- Population Hoechst High Intensity Objects (%) [3]: 8% and 3%
- Population Mitochondria Different-Phenotype (%) [3]: 13% and 25%
- Population Mitotic Cells (%) [3]: 35% and 62%
- Population Normal (%) [3]: 91% and 96%
- Population Pyknosed Nuclei (%) [3]: 20% and 8%
- Population Tubulin-Different-Phenotype (%) [3]: 32% and 24%
- Total Cell Count [3]: 148 and 188
- Population Apoptotic (%) [4]: 33% and 28%
- Population Healthy Nuclei (%) [4]: 44% and 80%
- Population Hoechst High Intensity Objects (%) [4]: 30% and 18%
- Population Membrane Permeable-Phenotype (%) [4]: 26%
- Population Mitotic Cells (%) [4]: 66% and 71%
- Population Normal (%) [4]: 69% and 81%
- Population Pyknosed Nuclei (%) [4]: 10%
- Population Tubulin-Different-Phenotype (%) [4]: 23% and 30%
- Total Cell Count [4]: 166 and 106
- Population Apoptotic (%) [5]: 46% and 76%
- Population Healthy Nuclei (%) [5]: 88% and 62%
- Population Hoechst High Intensity Objects (%) [5]: 0% and 10%
- Population Mitochondria Different-Phenotype (%) [5]: 29% and 32%
- Population Mitotic Cells (%) [5]: 53% and 24%
- Population Normal (%) [5]: 99% and 89%
- Population Pyknosed Nuclei (%) [5]: 5% and 15%
- Population Tubulin-Different-Phenotype (%) [5]: 30% and 46%
- Total Cell Count [5]: 259
- Population Fragmented Nuclei (%) [6]: 7% and 20%
- Population Healthy Nuclei (%) [6]: 90% and 57%
- Population Hoechst High Intensity Objects (%) [6]: 9% and 7%
- Population Mitochondria Different-Phenotype (%) [6]: 37% and 31%
- Population Mitotic Cells (%) [6]: 100% and 34%
- Population Normal (%) [6]: 90% and 92%
- Population Tubulin-Different-Phenotype (%) [6]: 29% and 36%
- Total Cell Count [6]: 129 and 90
- Population Apoptotic (%) [7]: 68% and 42%
- Population Healthy Nuclei (%) [7]: 51% and 88%
- Population Mitochondria Different-Phenotype (%) [7]: 28% and 32%
- Population Mitotic Cells (%) [7]: 31% and 57%
- Population Normal (%) [7]: 89% and 97%
- Population Tubulin-Different-Phenotype (%) [7]: 40% and 26%
- Total Cell Count [7]: 139 and 241
- Population Apoptotic (%) [8]: 40% and 20%
- Population Hoechst High Intensity Objects (%) [8]: 27% and 11%
- Population Membrane Permeable-Phenotype (%) [8]: 25% and 17%
- Population Mitochondria Different-Phenotype (%) [8]: 37% and 38%
- Population Mitotic Cells (%) [8]: 59% and 80%
- Population Normal (%) [8]: 72% and 88%
- Population Tubulin-Different-Phenotype (%) [8]: 34% and 28%
- Total Cell Count [8]: 163 and 126
